In general, EC50 refers to the concentration that produces a half-maximal response. Read a high EC50 as a need for much substance. As usually defined, the IC50 is the concentration that gives 50% inhibition.

Molecules are shown by their SMILES. *1 amine or outer side, *2 acyl side, *3 side chain or, on linkers, in order; H or OH if unused. Where a SMILES comes first, the peptide text is derived from it. [ ]: non-standard residue; d: D form. The star is where a group is joined. Asp(3,3-(CH2)4) = N[C@H](C(=O)O)C1(C(=O)O)CCCC1; Dibenzylacetyl = O=C(C(Cc1ccccc1)Cc1ccccc1)*; Leu(γ-Me)ol = CC(C)(C)C[C@@H](CO)N*; tBuAla = CC(C)(C)C[C@H](N)C(=O)O; Tle = CC(C)(C)[C@H](N)C(=O)O; NMeV = CN[C@H](C(=O)O)C(C)C; X1 = CC[C@@H](N*)C(C)(C)C; NH(3-pentyl) = CCC(CC)N*; Pyrrolidide = C1CCN(*)C1; NHcHex = C1CCC(N*)CC1; CO = O=C([*:1])[*:2]; X2 = CCCC(CCC)N*; NHiPr = CC(C)N*

These results are taken from ChEMBL document CHEMBL1129444, “Peptidomimetic inhibitors of herpes simplex virus ribonucleotide reductase with improved in vivo antiviral activity” (J Med Chem, 1996).

Experiment [1] relates to BHK-21. In words: Effective concentration was evaluated against HSV-1 by using serum starved baby hamster kidney cells in a colorimetric viral yield assay. To be noted: Mesocricetus auratus. The experiment is classed as functional, cell-based. The method, boiled down: (§1)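 Viral yield in serum-starved BHK cells, read colorimetrically. EC50 reported as mean of at least three separate determinations with standard deviation. Cytotoxicity measured in parallel by MTT (tetrazolium) metabolic assay to give CC50.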

Experiment [2] deals with BHK-21. In words: Effective concentration was evaluated against HSV-2 by using serum starved baby hamster kidney cells in a colorimetric viral yield assay. In kind it is functional, cell-based. To be noted: Mesocricetus auratus. The method, boiled down: as §1
The target of experiment [3] is Ribonucleotide reductase large subunit R1 (Herpes simplex virus). In words: Inhibitory effect was evaluated on Herpes simplex virus (HSV) ribonucleotide reductase (RR) enzyme.

Regarding `C[C@@H]1CCC[C@H](C)[C@@H]1NC(=O)N[C@H](C(=O)C[C@@H](CC(=O)C(C)(C)C)C(=O)N[C@H](C(=O)NCC(C)(C)C)C1(C(=O)O)CCCC1)C(C)(C)C`, the EC50 in the experiment with BHK-21 [1] came to 17 µM; in the experiment on BHK-21 [2] it was 26 µM. Turning to `CCC(CC)NC(=O)N[C@H](C(=O)N[C@@H](CC(=O)N1CCCC1)C(=O)N[C@@H](CC(=O)O)C(=O)NCCC(C)(C)C)C(C)(C)C`, in experiment [3], it took 0.1 µM to reach half-maximal inhibition (IC50). Still for that read-out and setting: for `CCC(CC)NC(=O)N[C@H](C(=O)N[C@@H](CC(=O)N1CCCC1)C(=O)N[C@@H](CC(=O)O)C(=O)N[C@@H](C)C(C)(C)C)C(C)(C)C` the value was 2.7 µM. `CC(C)C[C@H](NC(=O)[C@H](CC(=O)O)NC(=O)[C@H](CC(=O)N1CCCC1)NC(=O)[C@@H](NC(=O)NC1[C@H](C)CCC[C@@H]1C)C(C)C)C(=O)O` (stereo in doubt; 7): the IC50 in experiment [3] was 0.055 µM. `CC(C)C[C@H](NC(=O)[C@H](CC(=O)O)NC(=O)[C@H](CC(=O)N1CCCC1)NC(=O)[C@@H](NC(=O)NC1[C@H](C)CCC[C@@H]1C)C(C)C)C(=O)O` (stereo in doubt; 9): the IC50 in experiment [3] was found to be 0.002 µM. The compound `CCC(CC)NC(=O)N[C@H](C(=O)N[C@@H](CC(=O)N1CCCC1)C(=O)N[C@@H](CC(=O)O)C(=O)NCCC(C)C)C(C)(C)C` displayed an IC50 in experiment [3] of 0.35 µM. Turning to `CC[C@@H](NC(=O)[C@@H](NC(=O)[C@@H](CC(=O)[C@@H](NC(=O)[C@H](C(C)C)N(C)C(=O)C(Cc1ccccc1)Cc1ccccc1)C(C)(C)C)CC(=O)C(C)(C)C)C1(C(=O)O)CCCC1)C(C)(C)C`, the EC50 with BHK-21 [1] was 1.3 µM; in the experiment with BHK-21 [2] it was 1.6 µM. In turn, `CCC(CC)NC(=O)N[C@H](C(=O)N[C@@H](CC(=O)C(C)(C)C)C(=O)N[C@@H](CC(=O)O)C(=O)N[C@@H](CC(C)C)C(=O)O)C(C)(C)C` yielded an IC50 in experiment [3] of 0.003 µM.

In experiment [3], `CC(C)C[C@H](NC(=O)[C@H](CC(=O)O)NC(=O)[C@H](CC(=O)N1CCCC1)NC(=O)[C@@H](NC(=O)NC1CCCCC1)C(C)C)C(=O)O` ({NHcHex-CO}-VD(Pyrrolidide)DL-OH) displayed a half-inhibitory concentration (IC50) of 0.5 µM. `CCC(CC)NC(=O)N[C@H](C(=O)N[C@@H](CC(=O)N1CCCC1)C(=O)N[C@@H](CC(=O)O)C(=O)N[C@@H](CC(C)C)C(=O)O)C(C)(C)C` ({NH(3-pentyl)-CO}-[Tle]D(Pyrrolidide)DL-OH): the IC50 in experiment [3] is 0.003 µM. On to `Nc1nc2c(ncn2COCCO)c(=O)[nH]1` [ACYCLOVIR], for which the concentration for a half-maximal effect (EC50) in the experiment with BHK-21 [1] and with BHK-21 [2] was 2 µM in each case. Turning to `CC[C@@H](NC(=O)[C@@H](NC(=O)[C@@H](CC(=O)[C@@H](NC(=O)N[C@@H]1[C@H](C)CCC[C@@H]1C)C(C)(C)C)CC(=O)N1CCCC1)C1(C(=O)O)CCCC1)C(C)(C)C`, the EC50 with BHK-21 [1] turned out to be 50 µM; in the experiment on BHK-21 [2] it was 80 µM. As for `CC(C)[C@@H](C(=O)N[C@H](C(=O)N[C@@H](CC(=O)N1CCCC1)C(=O)N[C@H](C(=O)N[C@H](CO)CC(C)(C)C)C1(C(=O)O)CCCC1)C(C)(C)C)N(C)C(=O)C(Cc1ccccc1)Cc1ccccc1` (Dibenzylacetyl-[NMeV][Tle]D(Pyrrolidide)[Asp(3,3-(CH2)4)]-{Leu(γ-Me)ol}), the EC50 with BHK-21 [1] turned out to be 3.1 µM; in the experiment on BHK-21 [2], 4.2 µM. On to `CCC(CC)NC(=O)N[C@H](C(=O)C[C@@H](CC(=O)C(C)(C)C)C(=O)N[C@@H](CC(=O)O)C(=O)N[C@@H](CC(C)C)C(=O)O)C(C)(C)C`, for which, in experiment [3], the concentration for half-maximal inhibition (IC50) was 0.005 µM. Regarding `CC[C@@H](NC(=O)[C@@H](NC(=O)[C@H](CC(=O)C(C)(C)C)NC(=O)[C@@H](NC(=O)N[C@@H]1[C@H](C)CCC[C@@H]1C)C(C)(C)C)C1(C(=O)O)CCCC1)C(C)(C)C`, the EC50 in the experiment on BHK-21 [1] and in the experiment with BHK-21 [2] was 13 µM throughout. Take `CCCC(CCC)NC(=O)N[C@H](C(=O)N[C@@H](CC(=O)N1CCCC1)C(=O)N[C@@H](CC(=O)O)C(=O)N[C@@H](CC(C)C)C(=O)O)C(C)C` ({X2-CO}-VD(Pyrrolidide)DL-OH): the IC50 in experiment [3] stood at 0.007 µM. In experiment [3], `CCC(CC)NC(=O)N[C@H](C(=O)N[C@@H](CC(=O)N1CCCC1)C(=O)N[C@@H](CC(=O)O)C(=O)N[C@@H](CC(C)C)C(=O)O)C(C)C` ({NH(3-pentyl)-CO}-VD(Pyrrolidide)DL-OH) yielded an IC50 of 0.015 µM. In experiment [3], `CCC(CC)NC(=O)N[C@H](C(=O)N[C@@H](CC(=O)N1CCCC1)C(=O)N[C@@H](CC(=O)O)C(=O)N[C@@H](CC(C)(C)C)C(=O)O)C(C)(C)C` ({NH(3-pentyl)-CO}-[Tle]D(Pyrrolidide)D[tBuAla]-OH) displayed an IC50 of 0.0006 µM. For the compound `C[C@@H]1CCC[C@H](C)[C@@H]1NC(=O)N[C@H](C(=O)C[C@@H](CC(=O)C(C)(C)C)C(=O)N[C@H](C(=O)N[C@H](CO)CC(C)(C)C)C1(C(=O)O)CCCC1)C(C)(C)C`, the half-maximal effective concentration (EC50) in the experiment with BHK-21 [1] and in the experiment on BHK-21 [2] was 26 µM in each case.

In experiment [3], `CCC(CC)NC(=O)N[C@H](C(=O)N[C@@H](CC(=O)N1CCCC1)C(=O)N[C@@H](CC(=O)O)C(=O)N[C@H](CO)CC(C)(C)C)C(C)(C)C` returned an IC50 of 0.006 µM.

`CC(C)C[C@H](NC(=O)[C@H](CC(=O)O)NC(=O)[C@H](CC(=O)N1CCCC1)NC(=O)[C@@H](NC(=O)NC1[C@@H](C)CCC[C@@H]1C)C(C)C)C(=O)O.CC(C)C[C@H](NC(=O)[C@H](CC(=O)O)NC(=O)[C@H](CC(=O)N1CCCC1)NC(=O)[C@@H](NC(=O)NC1[C@H](C)CCC[C@H]1C)C(C)C)C(=O)O` returned an IC50 in experiment [3] of 0.02 µM. `CC(C)C[C@H](NC(=O)[C@H](CC(=O)O)NC(=O)[C@H](CC(=O)N1CCCC1)NC(=O)[C@@H](NC(=O)NC(C)C)C(C)C)C(=O)O` ({NHiPr-CO}-VD(Pyrrolidide)DL-OH) displayed an IC50 in experiment [3] of 0.44 µM. As to `CCC(CC)NC(=O)N[C@H](C(=O)N[C@@H](CC(=O)N1CCCC1)C(=O)N[C@@H](CC(=O)O)C(=O)NCC(C)C)C(C)(C)C`, in experiment [3], the IC50 came out at 1.9 µM.

With `CC[C@@H](NC(=O)[C@@H](NC(=O)[C@H](CC(=O)N1CCCC1)NC(=O)[C@@H](NC(=O)N[C@@H]1[C@H](C)CCC[C@@H]1C)C(C)(C)C)C1(C(=O)O)CCCC1)C(C)(C)C`, the EC50 came out at 28 µM with BHK-21 [1] and 40 µM in the experiment with BHK-21 [2]. Compound `CCC(CC)NC(=O)N[C@H](C(=O)C[C@@H](CC(=O)N1CCCC1)C(=O)N[C@@H](CC(=O)O)C(=O)N[C@@H](CC(C)C)C(=O)O)C(C)(C)C` registered an IC50 in experiment [3] of 0.007 µM. With `CC[C@@H](NC(=O)[C@@H](NC(=O)[C@@H](CC(=O)[C@@H](NC(=O)N[C@@H]1[C@H](C)CCC[C@@H]1C)C(C)(C)C)CC(=O)C(C)(C)C)C1(C(=O)O)CCCC1)C(C)(C)C`, the EC50 was 6 µM with BHK-21 [1] and 7 µM in the experiment on BHK-21 [2]. In experiment [3], `CCC(CC)NC(=O)N[C@H](C(=O)N[C@@H](CC(=O)N1CCCC1)C(=O)N[C@@H](CC(=O)O)C(=O)N[C@@H](CC)C(C)(C)C)C(C)(C)C` displayed a half-inhibitory concentration (IC50) of 2 µM. `CCC(CC)NC(=O)N[C@H](C(=O)N[C@@H](CC(=O)N1CCCC1)C(=O)N[C@@H](CC(=O)O)C(=O)N[C@H](C)C(C)(C)C)C(C)(C)C` returned an IC50 in experiment [3] of 0.027 µM. `CCC(CC)NC(=O)N[C@H](C(=O)N[C@@H](CC(=O)N1CCCC1)C(=O)N[C@@H](CC(=O)O)C(=O)NCC(C)(C)C)C(C)(C)C`: half-maximal inhibition in experiment [3] (IC50) was put at 0.04 µM. Turning to `CC[C@@H](NC(=O)[C@@H](NC(=O)[C@H](CC(=O)N1CCCC1)NC(=O)[C@@H](NC(=O)[C@H](C(C)C)N(C)C(=O)C(Cc1ccccc1)Cc1ccccc1)C(C)(C)C)C1(C(=O)O)CCCC1)C(C)(C)C` (Dibenzylacetyl-[NMeV][Tle]D(Pyrrolidide)[Asp(3,3-(CH2)4)]-X1), the EC50 was 0.8 µM in the experiment on BHK-21 [1] and 1.8 µM with BHK-21 [2]. Taken in the same sequence, the figures for `CCCC(CCC)NC(=O)N[C@H](C(=O)C[C@@H](CC(=O)C(C)(C)C)C(=O)N[C@H](C(=O)N[C@H](CC)C(C)(C)C)C1(C(=O)O)CCCC1)C(C)(C)C` were 6 µM and 5 µM.

In the case of `CCC(CC)NC(=O)N[C@H](C(=O)N[C@@H](CC(=O)N1CCCC1)C(=O)N[C@@H](CC(=O)O)C(=O)N[C@H](CC)C(C)(C)C)C(C)(C)C`, the half-maximal inhibitory concentration (IC50) in experiment [3] was determined as 0.018 µM.
